From ChEMBL document CHEMBL5705888, “Substrate specificity and inhibitors of LRRK2, a protein kinase mutated in Parkinson's disease” (Biochem J, 2009) come the findings set out here.

Broadly, the IC50 is the concentration at which inhibition is half-maximal.

The target in assay [1] is Leucine-rich repeat serine/threonine-protein kinase 2 (Homo sapiens, UniProt Q5S007, G2019S). Nature of the assay: Inhibition of GST-tagged LRRK2 G2019S mutant (1326 to 2527 residues) (unknown origin) using peptide as substrate incubated for 15 mins in presence of ATP by immunoblotting analysis.
Assay [2] has as its target T1, Serine/threonine-protein kinase 3 (Homo sapiens) (UniProt Q13188).
T1 sequence (whole entry): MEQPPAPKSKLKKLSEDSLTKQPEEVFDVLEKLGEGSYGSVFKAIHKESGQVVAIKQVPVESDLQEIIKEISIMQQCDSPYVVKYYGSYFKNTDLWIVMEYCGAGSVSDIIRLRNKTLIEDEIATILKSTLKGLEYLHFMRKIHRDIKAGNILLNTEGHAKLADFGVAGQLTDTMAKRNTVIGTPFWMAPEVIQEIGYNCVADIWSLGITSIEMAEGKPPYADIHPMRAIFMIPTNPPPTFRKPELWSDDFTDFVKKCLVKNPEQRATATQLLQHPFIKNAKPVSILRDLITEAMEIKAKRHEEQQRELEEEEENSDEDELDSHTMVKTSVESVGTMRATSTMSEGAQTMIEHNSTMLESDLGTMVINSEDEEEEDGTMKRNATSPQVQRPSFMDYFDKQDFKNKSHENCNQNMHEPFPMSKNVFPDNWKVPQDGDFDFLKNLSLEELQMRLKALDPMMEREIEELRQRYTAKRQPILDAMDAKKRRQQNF
Nature of the assay: Inhibition of MST2 (unknown origin) at 1 uM incubated for 30 mins in presence of [gamma-33P]ATP by multidrop micro reagent based assay relative to control; values are per cent of control.

The target of assay [3] is T2, Mitogen-activated protein kinase 12 (Homo sapiens) (UniProt P53778).
T2 sequence (whole entry): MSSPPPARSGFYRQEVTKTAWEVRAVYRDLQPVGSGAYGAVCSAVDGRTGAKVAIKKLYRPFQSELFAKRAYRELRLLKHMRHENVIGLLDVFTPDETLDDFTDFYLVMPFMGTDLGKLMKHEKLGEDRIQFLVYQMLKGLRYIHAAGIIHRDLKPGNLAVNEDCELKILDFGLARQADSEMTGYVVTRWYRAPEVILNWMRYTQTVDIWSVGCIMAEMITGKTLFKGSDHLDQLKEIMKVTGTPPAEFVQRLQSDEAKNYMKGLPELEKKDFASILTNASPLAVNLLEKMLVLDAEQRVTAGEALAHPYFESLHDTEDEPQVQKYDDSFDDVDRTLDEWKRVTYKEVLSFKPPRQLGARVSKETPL
Nature of the assay: Inhibition of p38gamma MAPK (unknown origin) at 1 uM incubated for 30 mins in presence of [gamma-33P]ATP by multidrop micro reagent based assay relative to control; values are per cent of control.

In assay [4] the target is T3, Rho-associated protein kinase 2 (Homo sapiens, UniProt O75116). Nature of the assay: Inhibition of ROCK2 (unknown origin) at 1 uM incubated for 30 mins in presence of [gamma-33P]ATP by multidrop micro reagent based assay relative to control; values are per cent of control.
The target in assay [5] is T3, Rho-associated protein kinase 2. The experiment in a line: Inhibition of ROCK2 in human Flp-In-T-REx-293 cells harboring GFP-tagged constitutively active G14V-Rho mutant assessed as inhibition of MYPT phosphorylation at Thr850 at 10 uM incubated for 1 hr by immunoblot analysis. The assay is classed as cell-based. The gist of the method:
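Flp-In T-REx cells carrying GFP-tagged G14V-Rho were induced with 1 μg/ml doxycycline in the medium. Seven hours after induction, cells were treated with 10 μM inhibitor for 1 h. They were then lysed directly in SDS lysis buffer and run on 4–12% gels. Blots were probed with anti-MYPT pThr850 (1 μg/ml in 5% BSA/TBST), followed by HRP secondary and ECL detection.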
(Immunoblotting shows a protein as a band on a membrane.)

The target in assay [6] is Mitogen-activated protein kinase 14 (Homo sapiens) (UniProt Q16539). Nature of the assay: Inhibition of p38alpha MAPK (unknown origin) at 1 uM incubated for 30 mins in presence of [gamma-33P]ATP by multidrop micro reagent based assay relative to control; values are per cent of control.
Assay [7] concerns the target Serine/threonine-protein kinase pim-3 (Homo sapiens) (UniProt Q86V86). The experiment in a line: Inhibition of PIM3 (unknown origin) at 1 uM incubated for 30 mins in presence of [gamma-33P]ATP by multidrop micro reagent based assay relative to control; values are per cent of control.
Assay [8] deals with Mitogen-activated protein kinase kinase kinase 11 (Homo sapiens) (UniProt Q16584). The experiment in a line: Inhibition of MLK3 (unknown origin) at 1 uM incubated for 30 mins in presence of [gamma-33P]ATP by multidrop micro reagent based assay relative to control; values are per cent of control.
Assay [9] addresses T4, Eukaryotic elongation factor 2 kinase (Homo sapiens) (UniProt O00418).
T4 sequence (whole entry): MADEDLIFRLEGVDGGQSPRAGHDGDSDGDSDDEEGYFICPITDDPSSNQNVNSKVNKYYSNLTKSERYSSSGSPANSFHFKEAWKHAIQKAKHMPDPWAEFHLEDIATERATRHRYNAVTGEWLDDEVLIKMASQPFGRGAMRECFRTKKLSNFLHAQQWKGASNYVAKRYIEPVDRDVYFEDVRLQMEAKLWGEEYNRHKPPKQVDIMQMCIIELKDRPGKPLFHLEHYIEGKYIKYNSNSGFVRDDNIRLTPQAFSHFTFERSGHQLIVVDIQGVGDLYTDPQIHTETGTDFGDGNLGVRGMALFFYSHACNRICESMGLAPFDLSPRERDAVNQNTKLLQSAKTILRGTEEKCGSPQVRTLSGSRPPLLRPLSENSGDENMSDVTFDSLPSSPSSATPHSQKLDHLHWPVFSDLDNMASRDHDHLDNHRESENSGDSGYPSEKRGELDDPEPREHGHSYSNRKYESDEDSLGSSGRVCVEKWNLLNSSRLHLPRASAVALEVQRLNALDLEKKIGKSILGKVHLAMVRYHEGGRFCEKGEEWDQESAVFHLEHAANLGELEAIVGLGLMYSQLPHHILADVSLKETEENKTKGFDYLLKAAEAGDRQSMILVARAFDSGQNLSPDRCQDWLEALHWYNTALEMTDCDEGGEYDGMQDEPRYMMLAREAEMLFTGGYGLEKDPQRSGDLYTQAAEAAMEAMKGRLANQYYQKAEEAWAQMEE
The experiment in a line: Inhibition of EF2K (unknown origin) at 1 uM incubated for 30 mins in presence of [gamma-33P]ATP by multidrop micro reagent based assay relative to control.

Activity calls are given as the source filed them. The rule behind the calls is not given here.

Sequence of Leucine-rich repeat serine/threonine-protein kinase 2 (Q5S007 whole entry G2019S, the tested form may be a part): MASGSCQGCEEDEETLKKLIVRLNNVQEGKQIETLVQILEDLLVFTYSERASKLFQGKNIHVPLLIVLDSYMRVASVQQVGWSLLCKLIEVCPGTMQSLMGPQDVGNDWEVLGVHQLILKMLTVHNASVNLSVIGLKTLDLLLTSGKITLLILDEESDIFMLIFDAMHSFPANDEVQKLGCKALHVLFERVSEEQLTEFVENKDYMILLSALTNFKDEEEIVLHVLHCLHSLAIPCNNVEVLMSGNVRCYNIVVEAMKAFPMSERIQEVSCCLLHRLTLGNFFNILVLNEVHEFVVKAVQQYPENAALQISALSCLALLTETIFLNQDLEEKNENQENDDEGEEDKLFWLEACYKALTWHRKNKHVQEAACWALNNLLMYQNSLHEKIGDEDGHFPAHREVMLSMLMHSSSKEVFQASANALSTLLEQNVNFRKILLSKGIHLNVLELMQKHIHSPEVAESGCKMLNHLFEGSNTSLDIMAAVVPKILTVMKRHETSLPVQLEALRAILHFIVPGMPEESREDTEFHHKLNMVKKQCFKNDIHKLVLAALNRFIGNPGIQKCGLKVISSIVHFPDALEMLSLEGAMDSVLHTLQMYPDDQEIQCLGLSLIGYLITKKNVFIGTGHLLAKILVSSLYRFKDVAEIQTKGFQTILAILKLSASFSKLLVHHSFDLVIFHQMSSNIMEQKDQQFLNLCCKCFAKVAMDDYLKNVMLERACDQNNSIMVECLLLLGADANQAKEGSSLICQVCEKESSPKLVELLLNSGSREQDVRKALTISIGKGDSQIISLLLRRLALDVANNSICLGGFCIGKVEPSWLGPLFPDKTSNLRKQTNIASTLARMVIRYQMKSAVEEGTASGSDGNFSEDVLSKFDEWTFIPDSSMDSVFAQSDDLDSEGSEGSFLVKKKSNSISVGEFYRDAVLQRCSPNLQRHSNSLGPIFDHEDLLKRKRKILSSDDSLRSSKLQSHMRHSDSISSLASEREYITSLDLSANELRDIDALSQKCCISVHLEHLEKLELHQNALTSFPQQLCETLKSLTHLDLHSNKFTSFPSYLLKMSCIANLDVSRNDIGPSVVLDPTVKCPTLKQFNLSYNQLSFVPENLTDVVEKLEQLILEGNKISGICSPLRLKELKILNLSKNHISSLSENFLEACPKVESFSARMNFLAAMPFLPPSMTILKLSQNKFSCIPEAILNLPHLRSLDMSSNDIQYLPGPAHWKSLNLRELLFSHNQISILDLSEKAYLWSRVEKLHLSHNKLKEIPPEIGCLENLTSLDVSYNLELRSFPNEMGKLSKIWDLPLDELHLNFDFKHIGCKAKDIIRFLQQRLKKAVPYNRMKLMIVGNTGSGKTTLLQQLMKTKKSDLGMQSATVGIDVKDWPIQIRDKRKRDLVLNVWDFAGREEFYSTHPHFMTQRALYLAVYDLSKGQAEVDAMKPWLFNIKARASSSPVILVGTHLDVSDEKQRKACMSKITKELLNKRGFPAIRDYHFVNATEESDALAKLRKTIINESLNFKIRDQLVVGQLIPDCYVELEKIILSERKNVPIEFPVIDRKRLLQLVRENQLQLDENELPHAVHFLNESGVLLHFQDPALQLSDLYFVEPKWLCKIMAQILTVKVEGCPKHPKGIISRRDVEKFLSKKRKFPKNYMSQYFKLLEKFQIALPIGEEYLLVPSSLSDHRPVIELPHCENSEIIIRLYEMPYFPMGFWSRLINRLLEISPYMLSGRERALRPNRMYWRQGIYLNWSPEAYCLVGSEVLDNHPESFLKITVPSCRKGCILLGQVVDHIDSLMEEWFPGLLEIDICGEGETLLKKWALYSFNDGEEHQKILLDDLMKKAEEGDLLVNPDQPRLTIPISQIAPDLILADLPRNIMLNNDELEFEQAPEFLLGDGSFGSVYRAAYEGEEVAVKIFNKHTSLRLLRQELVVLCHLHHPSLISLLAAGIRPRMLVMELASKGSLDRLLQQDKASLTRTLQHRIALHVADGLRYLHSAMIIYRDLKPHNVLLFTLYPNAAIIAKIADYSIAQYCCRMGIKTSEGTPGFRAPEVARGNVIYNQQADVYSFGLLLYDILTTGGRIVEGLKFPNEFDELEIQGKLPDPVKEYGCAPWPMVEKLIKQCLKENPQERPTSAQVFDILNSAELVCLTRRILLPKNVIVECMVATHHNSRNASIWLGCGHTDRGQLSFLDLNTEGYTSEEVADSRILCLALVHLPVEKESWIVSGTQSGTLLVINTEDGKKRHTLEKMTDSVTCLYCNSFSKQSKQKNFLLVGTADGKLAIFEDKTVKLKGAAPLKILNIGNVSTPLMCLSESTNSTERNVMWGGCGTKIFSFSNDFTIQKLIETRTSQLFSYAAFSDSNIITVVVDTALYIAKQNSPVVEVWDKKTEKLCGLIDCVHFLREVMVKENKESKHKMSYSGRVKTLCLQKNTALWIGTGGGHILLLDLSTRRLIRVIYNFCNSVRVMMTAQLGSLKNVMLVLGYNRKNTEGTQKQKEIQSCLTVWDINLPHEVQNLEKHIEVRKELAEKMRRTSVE
Sequence of Mitogen-activated protein kinase 14 (Homo sapiens) (Q16539 whole entry): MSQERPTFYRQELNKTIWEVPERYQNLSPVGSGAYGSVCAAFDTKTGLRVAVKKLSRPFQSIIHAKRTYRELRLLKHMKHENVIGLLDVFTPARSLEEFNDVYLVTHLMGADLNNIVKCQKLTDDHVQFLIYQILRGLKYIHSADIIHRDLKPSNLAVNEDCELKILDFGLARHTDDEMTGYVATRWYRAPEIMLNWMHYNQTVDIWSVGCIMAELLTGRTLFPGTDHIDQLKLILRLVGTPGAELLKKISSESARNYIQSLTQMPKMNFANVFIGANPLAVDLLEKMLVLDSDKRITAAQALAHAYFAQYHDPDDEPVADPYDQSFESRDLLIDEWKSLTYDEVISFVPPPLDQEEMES
Sequence of Mitogen-activated protein kinase kinase kinase 11 (Homo sapiens) (Q16584 whole entry, looked up): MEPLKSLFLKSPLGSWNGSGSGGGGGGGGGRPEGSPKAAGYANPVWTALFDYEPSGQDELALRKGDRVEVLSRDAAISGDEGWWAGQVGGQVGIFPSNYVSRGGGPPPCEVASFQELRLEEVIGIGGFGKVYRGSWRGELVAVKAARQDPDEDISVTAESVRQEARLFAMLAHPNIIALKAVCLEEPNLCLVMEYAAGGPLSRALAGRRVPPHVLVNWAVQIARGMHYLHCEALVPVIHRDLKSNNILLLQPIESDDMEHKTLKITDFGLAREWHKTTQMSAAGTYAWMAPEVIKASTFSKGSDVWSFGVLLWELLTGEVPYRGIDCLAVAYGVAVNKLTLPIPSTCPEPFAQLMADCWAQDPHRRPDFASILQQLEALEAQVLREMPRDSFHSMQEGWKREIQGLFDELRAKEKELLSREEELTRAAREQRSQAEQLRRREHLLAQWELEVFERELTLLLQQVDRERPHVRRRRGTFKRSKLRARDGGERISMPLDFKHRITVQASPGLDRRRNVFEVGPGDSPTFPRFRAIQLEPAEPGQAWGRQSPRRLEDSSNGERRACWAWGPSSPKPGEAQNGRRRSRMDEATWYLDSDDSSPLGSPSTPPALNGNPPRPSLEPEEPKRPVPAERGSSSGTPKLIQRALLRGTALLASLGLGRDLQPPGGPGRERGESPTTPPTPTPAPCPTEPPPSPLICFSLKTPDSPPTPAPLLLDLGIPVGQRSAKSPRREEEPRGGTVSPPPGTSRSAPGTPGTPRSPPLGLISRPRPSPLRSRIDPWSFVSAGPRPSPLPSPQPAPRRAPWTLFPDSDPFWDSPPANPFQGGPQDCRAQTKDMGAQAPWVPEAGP

Turning to `CC1=C(C(=O)Nc2cc3cn[nH]c3cc2F)C(c2ccc(C(F)(F)F)cc2)CC(=O)N1` (centres undefined), the IC50 in [1] was over 100000 nM. Besides, the residual activity was found to be 108% in [2]; 112% in assay [3]; 3% in assay [4]; 103% in assay [6]; 89% in [7]; 116% in [8]. In assay [9], the residual activity came out at 99%. For the same molecule, the inhibition entry in assay [5] is “Active”.

`Cc1cncc2cccc(S(=O)(=O)N3CCCNC[C@@H]3C)c12`: the IC50 in assay [1] is 150 nM. For the same molecule, the residual activity in [2] was 41%; in assay [3], 101%; in [4] it was 3%; in assay [6], 109%; in [8], 85%; in assay [9], 99%. For the same molecule, in assay [5], the inhibition result is “Active”.

For the molecule `C[C@@H](N)[C@H]1CC[C@H](C(=O)Nc2ccncc2)CC1`, the inhibition result in assay [5] was “Active”.

For the molecule `O=S(=O)(c1cccc2cnccc12)N1CCCNCC1` [FASUDIL], the IC50 in [1] is over 30000 nM.

As to `CCn1c(-c2nonc2N)nc2cnc(Oc3cccc(NC(=O)c4ccc(OCCN5CCOCC5)cc4)c3)cc21` [GSK-269962A], in assay [1], the IC50 amounted to 2300 nM. In addition, the residual activity turned out to be 98% in [2]; 72% in assay [3]; 1% in assay [4]; 108% in [6]; 35% in [7]; 97% in assay [8]. Besides, in assay [9], the residual activity is 113%.

As for `CCN(CC)CCNC(=O)c1c(C)[nH]c(/C=C2\C(=O)Nc3ccc(F)cc32)c1C`, the residual activity in [4] amounted to 67%; in assay [7] it was 50%.
